Screens as filed in PubChem.
Arbovirus inh: arbovirus infection inhibition; inhibition, % at 10 µM; hit rate 0.37% among 200,000; arbovirus infection cell-based antiviral screen; in the data active = inhibition above about 30%
L major viab: reduces viability of Leishmania major promastigotes; resazurin fluorescence viability; inhibition, % at 10 µM; hit rate 9% among 200,000;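 note: promastigotes grown with compound for 44 hours at 28 °C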
CHOP inhibitor: blocks CHOP induction under ER stress; hit rate 3.8% among 220,000; CHO-K1 CHOP-promoter luciferase, tunicamycin-induced, 15-18 h; inhibition, % at 10 µM;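 active = compounds that reduced the stress-induced luciferase reporter signal by more than about 70% of percent inhibition, limit read from the data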;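 note: 0% = tunicamycin plus vehicle and 100% = wells without tunicamycin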
Rad51 HR inh: blocks human Rad51 in homologous recombination; Q06609; hRad51 DNA strand exchange, fluorescence dequenching; inhibition, % at 10 µM; hit rate 0.085% among 200,000;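 active = inhibition above 40% at the single screening dose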;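 note: 0% = DMSO control wells and 100% = blanks with heterologous ssDNA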
Target sequence (Q06609 whole entry, looked up): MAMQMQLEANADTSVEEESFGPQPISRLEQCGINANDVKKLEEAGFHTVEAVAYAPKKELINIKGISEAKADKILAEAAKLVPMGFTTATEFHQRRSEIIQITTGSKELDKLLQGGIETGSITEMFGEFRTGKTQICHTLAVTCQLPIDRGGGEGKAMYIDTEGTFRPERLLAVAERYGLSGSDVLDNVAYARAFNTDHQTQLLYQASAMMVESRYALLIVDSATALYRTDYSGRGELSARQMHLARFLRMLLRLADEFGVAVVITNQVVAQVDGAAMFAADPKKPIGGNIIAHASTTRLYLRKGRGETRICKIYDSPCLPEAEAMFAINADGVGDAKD
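Test system: preformed human Rad51 ssDNA filaments; also added: Donor/quencher-labelled 47-bp dsDNA substrate; doses: 10 µM final, single point; times: 37 °C 15-min filament assembly, 30-min compound preincubation, 15-min exchange; detection: FRET fluorescence dequenching, excitation 485 nm, emission 520 nm; read-out basis: Fluorescence-based percent inhibition, control- and blank-normalised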
PKD1 kinase inh: blocks activity of human protein kinase D1. Q15139. PKD1 kinase fluorescence polarization assay. inhibition, % (no concentration beside the values). hit rate 0.056% among 200,000. AID 797
Wee1 stabilizer: human Wee1 degradation inhibition, primary screen; P30291; HeLa Luc-Wee1K328M stability, luciferase luminescence; 100% = proteasome inhibitor MG132 effect; reporter increase, % at 5 µM; AID 1321; hit rate 1.2% among 220,000;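 active = activation above the mean of all tested compounds plus 3 SD, set per screening run, cut at about 8.8% in these data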;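 note: cells exposed to compound for 20 h before luminescence read; 0% = DMSO alone and 100% = MG132 at 30 µM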
Wee1 degr conf: confirmation of human Wee1 degradation inhibitors; shares compounds with Wee1 stabilizer; HeLa Luc-Wee1K328M degradation, luminescence; vehicle 0%, proteasome-blocked wells 100%; activation, % at 5 µM; hit rate 4% among 1,100; AID 1410; in the data active = activation above about 8.9%
The depositor's hits bear a star. Compounds with a hit are over-represented: about 12% of the library has one in this group of screens. Cut-off read from the data, not from the text of the source, unless noted: active = inhibition above about 50%; inactive = the rest.

For CC(C)NC(=S)N=Nc1c(O)[nH]c2ccc(C(C)C)cc12 the results were Arbovirus inh -19, L major viab 91*, CHOP inhibitor 34, Rad51 HR inh 4, PKD1 kinase inh -4, Wee1 stabilizer 15* and Wee1 degr conf 0.
For Cc1ccc(CSCc2ccc(C(=O)NCCCN3CCOCC3)o2)cc1 the results were Arbovirus inh 6, L major viab 2, CHOP inhibitor 11, Rad51 HR inh -3, PKD1 kinase inh -2 and Wee1 stabilizer 3.
Screening FC(F)(F)c1cc(-c2cccs2)nc2nc(N3CCOCC3)sc12 returned Arbovirus inh -22, L major viab 0, CHOP inhibitor 94*, Rad51 HR inh 1, PKD1 kinase inh 0, Wee1 stabilizer 12* and Wee1 degr conf -1.
CSc1nnc(-c2ccccc2)o1 was read as Arbovirus inh 1, L major viab 4, CHOP inhibitor 2, Rad51 HR inh 0, PKD1 kinase inh -2 and Wee1 stabilizer -2.
`O=C(Nc1ccc(N2CCOCC2)c([N+](=O)[O-])c1)c1ccco1` gave Arbovirus inh -5, L major viab -3, CHOP inhibitor -13, Rad51 HR inh -11, PKD1 kinase inh -8, Wee1 stabilizer 11* and Wee1 degr conf 1.
`CCOc1ccc(C(=O)NCC(=O)OCC(=O)Nc2ccccc2OC)cc1` gave Arbovirus inh 2, L major viab -3, CHOP inhibitor 2, Rad51 HR inh 7, PKD1 kinase inh -1 and Wee1 stabilizer -2.
`O=C(/C=C/c1ccccc1)Nc1ccc(Cl)cn1` gave Arbovirus inh -18, L major viab -1, CHOP inhibitor -34, Rad51 HR inh -41, PKD1 kinase inh 0, Wee1 stabilizer 11* and Wee1 degr conf 9.0*.
CCn1c2ccc(OC)cc2c2nc3ccccc3nc21 was read as Arbovirus inh -4, L major viab 9, CHOP inhibitor 39, Rad51 HR inh -4, PKD1 kinase inh 4 and Wee1 stabilizer -1.
Screening Cc1cc(C)c2c(=O)n(CC(=O)NC3CCCC3)sc2n1 returned CHOP inhibitor 6 and Wee1 stabilizer 0.
`COc1ccc([N+](=O)[O-])cc1NS(=O)(=O)c1cccc(C(=O)O)c1` gave CHOP inhibitor 11, Rad51 HR inh 15 and Wee1 stabilizer 3.
COc1cccc(Cn2cnc3c(NS(=O)(=O)c4ccc(Cl)cc4Cl)c(C)c(C)cc32)c1 was read as Arbovirus inh 14, L major viab -1, CHOP inhibitor 69, Rad51 HR inh -5, PKD1 kinase inh -13 and Wee1 stabilizer 0.
`O=C(CN1CCN(c2ccccn2)CC1)N1CC(O)CO1` (stereo unspecified) gave Arbovirus inh -1, L major viab -3, CHOP inhibitor -10, Rad51 HR inh -26, PKD1 kinase inh 5, Wee1 stabilizer 18* and Wee1 degr conf 0.
COc1cc(CNCCCCO)ccc1OCc1ccccc1F was read as Arbovirus inh -7, L major viab 83*, CHOP inhibitor -14, Rad51 HR inh 21, PKD1 kinase inh 8, Wee1 stabilizer 12* and Wee1 degr conf -2.
Screening O=C(N/N=C/c1ccc(F)cc1)c1ccccc1 returned Arbovirus inh -3, L major viab 0, CHOP inhibitor -20, Rad51 HR inh 10, PKD1 kinase inh -4, Wee1 stabilizer 12* and Wee1 degr conf 3.
`CC(C)c1ccc(-c2nnc(N)s2)cc1` gave Arbovirus inh -2, L major viab -12, CHOP inhibitor -9, Rad51 HR inh 6, PKD1 kinase inh -12, Wee1 stabilizer 12* and Wee1 degr conf 3.
`CC(C)n1c(=O)[nH][nH]c1=S` gave CHOP inhibitor -2, Rad51 HR inh 5 and Wee1 stabilizer 0.
For O=C(CO/N=C1\CCCc2nonc21)Nc1ccc(Br)cc1 the results were Arbovirus inh 2, L major viab -4, CHOP inhibitor 4, PKD1 kinase inh -4, Wee1 stabilizer 12* and Wee1 degr conf 7.
COC(=O)CNC(=O)C1CCCN1C(=O)OC(C)(C)C (stereo unspecified) was read as Arbovirus inh 6, L major viab -4, CHOP inhibitor 21, Rad51 HR inh 0, PKD1 kinase inh -7, Wee1 stabilizer 13* and Wee1 degr conf -1.
For O=c1[nH]c(CSc2ncnc3sc(-c4ccccc4)cc23)nc2ccccc12 the results were CHOP inhibitor -15, Rad51 HR inh 14 and Wee1 stabilizer 0.
`CCOC(=O)C(NC(=O)CC)(N1CCc2ccccc2C1)C(F)(F)F` (stereo unspecified) gave Arbovirus inh 25, L major viab -4, CHOP inhibitor -15, Rad51 HR inh 6, PKD1 kinase inh 0 and Wee1 stabilizer -2.
`CCN(CC)c1ccc(/C=N/NC(=O)c2ccoc2C)cc1` gave CHOP inhibitor -22, Rad51 HR inh 8, Wee1 stabilizer 16* and Wee1 degr conf 0.
`COC(=O)c1ccccc1NC(=O)Nc1cnccn1` gave Arbovirus inh 3, L major viab 1, CHOP inhibitor 6, Rad51 HR inh 0, PKD1 kinase inh -5 and Wee1 stabilizer -2.
`C=CCNC(=S)N1CCN(S(=O)(=O)c2ccc(C)cc2)CC1` gave CHOP inhibitor 14, Rad51 HR inh 10, Wee1 stabilizer 17* and Wee1 degr conf 3.
Screening COC(=O)c1ccc(COc2cccc(C)c2C)cc1 returned Arbovirus inh 0, L major viab -5, CHOP inhibitor -12, Rad51 HR inh 7, PKD1 kinase inh 1 and Wee1 stabilizer 1.
O=C(CSc1nnc(CNC(=O)c2cccs2)o1)Nc1ccccc1 was read as Arbovirus inh 4, L major viab 7, CHOP inhibitor -3, Rad51 HR inh 4, PKD1 kinase inh 6, Wee1 stabilizer 18* and Wee1 degr conf -2.
Screening CC1(C)CC(=O)C2=C(C1)OC(N)=C(C#N)C2c1cc2c(cc1[N+](=O)[O-])OCO2 (stereo unspecified) returned Arbovirus inh 4, L major viab 65*, CHOP inhibitor 57, Rad51 HR inh -169, PKD1 kinase inh -5, Wee1 stabilizer 11* and Wee1 degr conf 2.
COCCn1c(SCC(=O)Nc2ccc(F)cc2)nc2c(oc3ccccc32)c1=O was read as Arbovirus inh -22, L major viab -1, CHOP inhibitor 84*, Rad51 HR inh 5, PKD1 kinase inh -4, Wee1 stabilizer 11* and Wee1 degr conf -2.
For Cn1c(=O)cc(Cl)[nH]c1=O the results were Arbovirus inh 1, L major viab -3, CHOP inhibitor -6, Rad51 HR inh -8, PKD1 kinase inh -2 and Wee1 stabilizer 1.
